Legend:
A549 = assay: Anticancer activity against human A549 cells assessed as cell growth inhibition; assay type: functional, cell-based; details: dose 1-100 µM, DDE = dose-dependent effect
[1] = target: 5-hydroxytryptamine receptor 3A (Homo sapiens) (UniProt P46098); assay: Binding affinity to 5-HT3 receptor (unknown origin) at 10000 nM by radioligand displacement assay relative to control
HCT-15 = assay: Anticancer activity against human HCT-15 cells assessed as cell growth inhibition; assay type: functional, cell-based; details: dose 1-100 µM, DDE = dose-dependent effect
[2] = target: Muscarinic acetylcholine receptor M1 (Homo sapiens) (UniProt P11229); assay: Binding affinity to M1 receptor (unknown origin) at 10000 nM by radioligand displacement assay relative to control
Muscarinic acetylcholine receptor M1 (Homo sapiens), sequence (P11229 whole entry): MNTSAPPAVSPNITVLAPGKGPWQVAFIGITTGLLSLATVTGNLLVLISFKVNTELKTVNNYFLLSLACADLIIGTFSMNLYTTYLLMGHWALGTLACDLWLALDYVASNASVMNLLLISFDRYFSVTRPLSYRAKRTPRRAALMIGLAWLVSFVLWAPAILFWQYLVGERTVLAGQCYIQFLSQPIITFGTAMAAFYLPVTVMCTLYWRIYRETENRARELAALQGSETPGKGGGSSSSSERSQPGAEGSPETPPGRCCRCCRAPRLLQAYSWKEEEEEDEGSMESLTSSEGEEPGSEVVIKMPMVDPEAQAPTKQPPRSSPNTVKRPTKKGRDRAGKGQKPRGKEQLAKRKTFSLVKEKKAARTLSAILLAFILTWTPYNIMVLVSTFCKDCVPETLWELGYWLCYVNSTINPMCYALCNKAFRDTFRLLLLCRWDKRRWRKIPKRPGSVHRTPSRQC

[3] = target: 5-hydroxytryptamine receptor 1A (Homo sapiens) (UniProt P08908); assay: Binding affinity to 5-HT1A receptor (unknown origin) at 10000 nM by radioligand displacement assay relative to control
5-hydroxytryptamine receptor 1A (Homo sapiens), sequence (P08908 whole entry, the tested form may be a part): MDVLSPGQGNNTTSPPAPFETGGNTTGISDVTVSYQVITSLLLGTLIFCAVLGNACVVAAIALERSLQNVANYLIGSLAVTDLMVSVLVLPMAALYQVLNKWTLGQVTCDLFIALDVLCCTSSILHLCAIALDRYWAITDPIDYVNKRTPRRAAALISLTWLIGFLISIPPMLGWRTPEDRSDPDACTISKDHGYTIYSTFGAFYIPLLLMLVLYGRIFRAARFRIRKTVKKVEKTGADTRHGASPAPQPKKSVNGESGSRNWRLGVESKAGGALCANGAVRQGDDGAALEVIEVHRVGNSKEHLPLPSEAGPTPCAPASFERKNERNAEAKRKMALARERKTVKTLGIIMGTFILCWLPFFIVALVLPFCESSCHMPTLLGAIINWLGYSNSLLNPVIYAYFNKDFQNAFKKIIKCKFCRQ

PC-3M = assay: Antiproliferative activity against human PC-3M cells expressing PTB/GFP fusion protein assessed as cell growth inhibition at < 100 nM and measured every four hrs for 130 hrs by IncuCyte zoom live cell analysis; assay type: functional, cell-based; details: DDE = dose-dependent effect
How it was run: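 PC3M cells stably expressing GFP-PTB, grown in DMEM with 10% FBS and 1% penicillin/streptomycin, seeded at 1.25×10^4 cells/ml in 384-well plates and left overnight at 37 °C, 5% CO2. Compound added in DMEM to give 11 final concentrations from 10 nM to 20 μM. Brightfield images were taken every 4 h for about 130 h and scored as percent confluence.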

[4] = target: D(1A) dopamine receptor (Homo sapiens) (UniProt P21728); assay: Binding affinity to D1 receptor (unknown origin) at 10000 nM by radioligand displacement assay relative to control
D(1A) dopamine receptor (Homo sapiens), sequence (P21728 whole entry): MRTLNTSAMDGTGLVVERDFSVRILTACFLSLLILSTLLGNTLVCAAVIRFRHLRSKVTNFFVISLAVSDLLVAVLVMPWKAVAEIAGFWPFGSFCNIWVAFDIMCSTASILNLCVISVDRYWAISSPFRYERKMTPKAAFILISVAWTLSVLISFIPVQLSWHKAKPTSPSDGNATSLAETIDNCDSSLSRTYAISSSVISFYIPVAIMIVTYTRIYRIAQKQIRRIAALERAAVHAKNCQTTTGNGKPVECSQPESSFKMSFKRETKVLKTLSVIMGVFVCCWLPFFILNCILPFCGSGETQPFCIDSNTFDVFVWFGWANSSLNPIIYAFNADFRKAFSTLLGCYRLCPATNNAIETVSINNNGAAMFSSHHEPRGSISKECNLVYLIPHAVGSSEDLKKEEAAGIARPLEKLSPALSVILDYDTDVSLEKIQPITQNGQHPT

IGROV-1 = assay: Anticancer activity against human IGROV-1 cells assessed as cell growth inhibition; assay type: functional, cell-based; details: dose 1-100 µM, DDE = dose-dependent effect
M14 = assay: Anticancer activity against human M14 cells assessed as cell growth inhibition; assay type: functional, cell-based; details: dose 1-100 µM, DDE = dose-dependent effect
[5] = target: Alpha-1D adrenergic receptor (Homo sapiens, UniProt P25100); assay: Binding affinity to alpha1D receptor (unknown origin) by radioligand displacement assay
Alpha-1D adrenergic receptor, sequence (P25100 whole entry): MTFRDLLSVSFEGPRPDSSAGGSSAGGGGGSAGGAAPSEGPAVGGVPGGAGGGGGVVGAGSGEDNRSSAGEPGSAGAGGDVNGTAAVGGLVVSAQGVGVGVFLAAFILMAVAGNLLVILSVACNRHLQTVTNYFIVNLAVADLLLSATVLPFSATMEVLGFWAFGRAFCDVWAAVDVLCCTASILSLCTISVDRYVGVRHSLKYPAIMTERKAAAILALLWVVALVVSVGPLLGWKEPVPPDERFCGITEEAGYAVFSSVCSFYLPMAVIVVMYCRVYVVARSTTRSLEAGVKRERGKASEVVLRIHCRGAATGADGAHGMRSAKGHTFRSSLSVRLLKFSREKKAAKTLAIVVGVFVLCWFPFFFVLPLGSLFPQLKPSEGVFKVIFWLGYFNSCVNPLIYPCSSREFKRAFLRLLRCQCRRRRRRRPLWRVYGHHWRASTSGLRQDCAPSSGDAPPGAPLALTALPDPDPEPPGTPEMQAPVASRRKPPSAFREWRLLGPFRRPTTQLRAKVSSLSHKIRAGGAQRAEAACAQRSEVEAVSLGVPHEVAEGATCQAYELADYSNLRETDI

[6] = target: Muscarinic acetylcholine receptor M2 (Homo sapiens) (UniProt P08172); assay: Binding affinity to M2 receptor (unknown origin) at 10000 nM by radioligand displacement assay relative to control
Muscarinic acetylcholine receptor M2 (Homo sapiens), sequence (P08172 whole entry): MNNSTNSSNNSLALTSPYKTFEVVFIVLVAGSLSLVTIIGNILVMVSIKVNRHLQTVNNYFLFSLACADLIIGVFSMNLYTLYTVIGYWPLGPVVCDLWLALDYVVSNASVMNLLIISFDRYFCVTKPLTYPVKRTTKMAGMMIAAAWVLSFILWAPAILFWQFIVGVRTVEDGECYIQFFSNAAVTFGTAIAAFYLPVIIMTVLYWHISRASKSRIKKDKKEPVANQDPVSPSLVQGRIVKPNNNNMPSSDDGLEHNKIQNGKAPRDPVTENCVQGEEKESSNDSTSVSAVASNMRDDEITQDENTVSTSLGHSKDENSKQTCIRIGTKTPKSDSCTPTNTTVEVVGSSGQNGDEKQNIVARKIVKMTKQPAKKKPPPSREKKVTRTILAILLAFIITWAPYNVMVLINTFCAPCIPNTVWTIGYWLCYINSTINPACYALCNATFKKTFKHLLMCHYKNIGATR

SK-MEL-2 = assay: Anticancer activity against human SK-MEL-2 cells assessed as cell growth inhibition; assay type: functional, cell-based; details: dose 1-100 µM, DDE = dose-dependent effect
BT-549 = assay: Anticancer activity against human BT-549 cells assessed as cell growth inhibition; assay type: functional, cell-based; details: dose 1-100 µM, DDE = dose-dependent effect
[7] = mouse, in vivo, ip, 50 mg/kg, 48 h
KM12 = assay: Anticancer activity against human KM12 cells assessed as cell growth inhibition; assay type: functional, cell-based; details: dose 1-100 µM, DDE = dose-dependent effect
SK-MEL-28 = assay: Anticancer activity against human SK-MEL-28 cells assessed as cell growth inhibition; assay type: functional, cell-based; details: dose 1-100 µM, DDE = dose-dependent effect

5-hydroxytryptamine receptor 3A (Homo sapiens), sequence (P46098 whole entry): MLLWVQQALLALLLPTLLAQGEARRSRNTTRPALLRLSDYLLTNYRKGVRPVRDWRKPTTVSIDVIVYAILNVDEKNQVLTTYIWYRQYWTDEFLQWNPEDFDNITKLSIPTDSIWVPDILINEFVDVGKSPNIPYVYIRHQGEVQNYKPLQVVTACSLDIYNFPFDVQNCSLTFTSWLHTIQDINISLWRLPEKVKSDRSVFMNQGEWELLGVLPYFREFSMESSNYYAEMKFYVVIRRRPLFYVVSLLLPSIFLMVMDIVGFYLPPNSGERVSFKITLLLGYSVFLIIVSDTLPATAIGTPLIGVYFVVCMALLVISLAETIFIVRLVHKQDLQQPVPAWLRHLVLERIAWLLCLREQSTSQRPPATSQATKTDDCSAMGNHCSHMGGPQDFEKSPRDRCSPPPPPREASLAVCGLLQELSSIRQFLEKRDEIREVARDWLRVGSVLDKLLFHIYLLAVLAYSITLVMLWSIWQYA

Q: Which Activity (A549) does the source give for `N=c1c2c(-c3ccccc3)c(-c3ccccc3)n(Cc3ccccc3)c2ncn1[C@H]1CC[C@H](O)CC1` [ML-246] here?
A: Dde

Q: What about the Activity [1] of the same molecule?
A: < 50%

Q: And the Activity (HCT-15)?
A: Dde

Q: What about the Activity [2] of the same molecule?
A: < 50%

Q: What about the Activity [3] of the same molecule?
A: < 50%

Q: And the Activity (PC-3M)?
A: Dde

Q: And the Activity [4]?
A: < 50%

Q: And the Activity (IGROV-1)?
A: Dde

Q: What about the Activity (M14) of the same molecule?
A: Dde

Q: And the Ki [5]?
A: 3.26 µM

Q: What about the Activity [6] of the same molecule?
A: < 50%

Q: What about the Activity (SK-MEL-2) of the same molecule?
A: Dde

Q: And the Activity (BT-549)?
A: Dde

Q: And the Tmax [7]?
A: 30 min

Q: What about the Activity (KM12) of the same molecule?
A: Dde

Q: And the Activity (SK-MEL-28)?
A: Dde

— ChEMBL document CHEMBL5154945, “Discovery and Optimization of Pyrrolopyrimidine Derivatives as Selective Disruptors of the Perinucleolar Compartment, a Marker of Tumor Progression toward Metastasis” (J Med Chem, 2022)
